Test results taken from ChEMBL document CHEMBL1146024, “Synthesis and structure-activity relationships of truncated bisubstrate inhibitors of aminoglycoside 6'-N-acetyltransferases” (J Med Chem, 2006).
Calls of active or inactive are those of the source. No cut-off for these calls is given here.

System: Enterococcus faecium
Assay: Inhibition of Enterococcus faecium C238 growth in presence of kanamycin A
Type: functional, organism-based
Method in brief: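 Two-dimensional checkerboard MIC assay per NCCLS, in duplicate, in brain heart infusion medium. Test compound in 2-fold dilutions from 8 to 512 µg/mL against kanamycin A at 100-600 µg/mL. Grown at 37 °C for 16 h; growth read at OD625, averaged, normalized to sterility controls and expressed as percent of positive growth controls.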

For `CC(=O)CC(=O)OCC(C)(C)[C@@H](O)C(=O)NCCC(=O)NCCSCC(=O)NC[C@H]1O[C@H](O[C@H]2[C@H](O)[C@@H](O)[C@H](N)C[C@@H]2N)[C@H](N)[C@@H](O)[C@@H]1O`, the Activity was “Active”.
With `CC(C)(COC(=O)CC(=O)O)[C@@H](O)C(=O)NCCC(=O)NCCSCC(=O)NC[C@H]1O[C@H](O[C@H]2[C@H](O)[C@@H](O)[C@H](N)C[C@@H]2N)[C@H](N)[C@@H](O)[C@@H]1O` the Activity was “inactive”.
